High-throughput results from PubChem BioAssay.
Only some compounds are listed: those with a hit (about 4.3% of all), similar ones and a draw of the others.
STAT1 inh – reduces IFN-gamma driven STAT1 reporter signal; NIH 3T3 STAT1-luciferase reporter, luminescence; inhibition, % at 5.5 µM; actives 0.35% (n = 200,000); AID 920;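 active = inhibition above a set limit, the mean inhibition across all tested compounds plus 3 SD, cut at about 34% in these data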;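 also: 0% = IFN-gamma with DMSO and 100% = IFN-gamma with 300 µM nifuroxazide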
STAT3 blocker – reduces IL-6 driven STAT3 reporter signal; inhibition, % at 5.5 µM; actives 0.89% (n = 190,000); U3A cells, IL-6 STAT3-luciferase reporter, luminescence; host cell line lacks STAT1;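 active = inhibition above the mean inhibition across all screened compounds plus 3 SD, cut at about 44% in these data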;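 also: 0% = DMSO only wells and 100% = 100 µM nifuroxazide control wells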
STAT3 act-1 – activators of IL-6 induced STAT3 signaling | U3A cells, IL-6 STAT3-luciferase reporter, luminescence; 100% = signal with IL-6 EC80 alone | activation (% of control), % at 5.6 µM | actives 0.91% (n = 190,000) | AID 871;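 active = activation above the screen-wide mean of compound activation plus 3 SD, cut at about 130% in these data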;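 also: 0% = background luminescence of wells with medium and substrate only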
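Material: human U3A cells carrying STAT3-luciferase construct. Measured by: reporter luminescence signal. Timing: compound 1 h, then IL-6 6 h at 37 °C.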
STAT1 act-1 – STAT1 signaling activation; actives 2.6% (n = 200,000); activation (% of control), % at 5.5 µM; NIH 3T3 STAT1-luciferase reporter, IFN-gamma, luminescence; 100% = IFN-gamma alone, no compound;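 active = activation above the screen-wide mean activation plus 3 SD, cut at about 130% in these data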;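 also: raw ratio to IFN-gamma control signal so 100% means no change and 0% no light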
STAT3 act-2 – STAT3 activation, confirmation assay | AID 1267 | U3A STAT3-luciferase reporter, IL-6 potentiation, luminescence; U3A cells lack STAT1; 100 means same as IL-6 alone | shares compounds with STAT3 act-1 | actives 64% (n = 1,200) | potentiation (% of control), % at 5.7 µM;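 active = percent activation of the STAT3 luciferase reporter above a set limit taken from the earlier primary screen, cut at about 130% in these data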;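 also: 0% = background signal of medium plus substrate and 100% = median of IL-6 with DMSO wells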
NFkB act STAT3ct – counter-screen for STAT3 activators: NF-kappaB activation; human cells, NF-kappaB reporter activation; shares compounds with STAT3 act-1; activation (% of control), % at 5.7 µM; actives 11% (n = 1,200); in the data active = activation above about 120%;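 also: reporter induced by TNF-alpha stimulation; 100% = median of stimulated DMSO wells and 0% = no signal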
STAT1 act-2 – counter-screen for STAT3 activators: STAT1 activation. shares compounds with STAT3 act-1. AID 1318. NIH 3T3 STAT1-luciferase reporter, IFN-gamma, luminescence. actives 13% (n = 1,200). activation (% of control), % at 5.7 µM;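 active = activation above the solvent-only control well mean plus 3 SD, set per screening run, cut at about 120% in these data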;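 also: 100% = IFN-gamma with DMSO median signal so 100% means no change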
The depositor's hits bear a star.

How did CCOC(=O)CC1C(=O)NCCN1C(=O)c1cc2c(=O)n3cccc(C)c3nc2s1 (stereo unspecified) do in these assays?
STAT1 inh: 2; STAT3 blocker: -73; STAT3 act-1: 164*; STAT1 act-1: 99; STAT3 act-2: 139*; NFkB act STAT3ct: 105; STAT1 act-2: 99

Results for CCOc1ccc(C(=O)c2cc([N+](=O)[O-])ccc2N2CCOCC2)cc1 ?
STAT1 inh: -25; STAT3 blocker: -68; STAT3 act-1: 166*; STAT1 act-1: 122; STAT3 act-2: 127; NFkB act STAT3ct: 165*; STAT1 act-2: 132*

What do the screens show for `Cn1cnnc1SCCOc1ccc(Cl)cc1`?
STAT1 inh: -20; STAT3 blocker: 5; STAT3 act-1: 99; STAT1 act-1: 117

How did CCN(CC)C(=O)CSC1=Nc2ccccc2C2=NC(Cc3c[nH]c4ccccc34)C(=O)N12 (stereo unspecified) do in these assays?
STAT1 inh: 1; STAT3 blocker: -39; STAT3 act-1: 137*; STAT1 act-1: 99; STAT3 act-2: 135*; NFkB act STAT3ct: 101; STAT1 act-2: 101

What do the screens show for `CCc1ccc(N2CCN(C(=O)N3CCOCC3)CC2)cc1`?
STAT1 inh: -2; STAT3 blocker: -5; STAT3 act-1: 108; STAT1 act-1: 99

What do the screens show for `N#CC1=C(N)Oc2c(ccc3ccccc23)C1c1ccsc1` (stereo unspecified)?
STAT1 inh: -19; STAT3 blocker: -47; STAT3 act-1: 138*; STAT1 act-1: 117; STAT3 act-2: 106; NFkB act STAT3ct: 115; STAT1 act-2: 110

Results for COc1ccc(C(=O)n2nc(C)cc2Nc2ccccc2)cc1 ?
STAT1 inh: -24; STAT3 blocker: -70; STAT3 act-1: 167*; STAT1 act-1: 122; STAT3 act-2: 153*; NFkB act STAT3ct: 119; STAT1 act-2: 136*

How did Cc1cccc(C2c3[nH]c4ccccc4c3CCN2C(=O)c2cn(C)c3ccccc3c2=O)n1 (stereo unspecified) do in these assays?
STAT1 inh: 2; STAT3 blocker: -34; STAT3 act-1: 136*; STAT1 act-1: 98; STAT3 act-2: 118; NFkB act STAT3ct: 101; STAT1 act-2: 92

Results for CN(C)c1ccc(P(=O)(Nc2ccccc2)N2CCOCC2)c(NC(=O)c2cccs2)c1 (stereo unspecified) ?
STAT1 inh: -2; STAT3 blocker: -43; STAT3 act-1: 136*; STAT1 act-1: 102; STAT3 act-2: 140*; NFkB act STAT3ct: 100; STAT1 act-2: 103

How did Clc1ccccc1-c1ccc(/C=N/Nc2nncc(-c3ccccc3)n2)o1 do in these assays?
STAT1 inh: 3; STAT3 blocker: -74; STAT3 act-1: 163*; STAT1 act-1: 96; STAT3 act-2: 154*; NFkB act STAT3ct: 103; STAT1 act-2: 107

Results for O=C(CSc1ccccc1)N1CCN(c2ccccc2)CC1 ?
STAT1 inh: -10; STAT3 blocker: 1; STAT3 act-1: 103; STAT1 act-1: 109

What do the screens show for `CC(OC(=O)C1CC1)C(=O)Nc1cc(C(F)(F)F)ccc1Cl` (stereo unspecified)?
STAT1 inh: -1; STAT3 blocker: 18; STAT3 act-1: 92; STAT1 act-1: 101

Results for Cc1cc(C(=O)CSc2nc(N)cc(N)n2)c(C)n1-c1cccc(F)c1 ?
STAT1 inh: 1; STAT3 blocker: 12; STAT3 act-1: 91; STAT1 act-1: 99

What do the screens show for `CCc1nnc(NS(=O)(=O)c2ccc(N/C=C(\C=O)c3nc4cc(Cl)ccc4o3)cc2)s1`?
STAT1 inh: -3; STAT3 blocker: -52; STAT3 act-1: 149*; STAT1 act-1: 102; STAT3 act-2: 135*; NFkB act STAT3ct: 103; STAT1 act-2: 99

What do the screens show for `O=C(N/N=C/c1c(-c2ccccc2)[nH]c2ccccc12)c1cccnc1`?
STAT1 inh: -7; STAT3 blocker: 0; STAT3 act-1: 105; STAT1 act-1: 107
